Results published in ChEMBL document CHEMBL2380254, “Optimization of tocotrienols as antiproliferative and antimigratory leads” (Eur J Med Chem, 2013).

Tests used:
[1] = system: T47D; assay: Growth inhibition of human T47D cells assessed as cell growth at 10 uM after 48 hrs by sulforhodamine B assay; format: functional; settings: read-out: Activity
How it was run: (§1)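 Single-dose NCI-60 test at 10 µM. Cells were grown in RPMI 1640 with 5% FBS and 2 mM L-glutamine, preincubated 24 h, with T0 plates TCA-fixed. Exposure was 48 h at 37 °C, 5% CO2. Cells were fixed with cold TCA (final 10%, 4 °C, 60 min), stained with SRB and read at 515 nm. Percent growth was taken relative to T0 and untreated control; negative values denote cell kill.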

[2] = system: DU-145; assay: Growth inhibition of human DU145 cells assessed as cell growth at 10 uM after 48 hrs by sulforhodamine B assay; format: functional; settings: DU-145, 48 h, read-out: Activity
How it was run: (§2)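 NCI-60 single-dose screen at 10 µM: cells in RPMI 1640 with 5% FBS, preincubated 24 h, then exposed 48 h at 37 °C. TCA fixation (16% final for suspension cells), SRB staining, absorbance 515 nm. Percent growth relative to time-zero and untreated control plates; negative values indicate cell kill.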

[3] = system: OVCAR-5; assay: Growth inhibition of human OVCAR5 cells assessed as cell growth at 10 uM after 48 hrs by sulforhodamine B assay; format: functional; settings: OVCAR-5, 48 h, read-out: Activity
How it was run: (§3)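 Single-dose NCI-60 screen: adherent cells in RPMI 1640 with 5% FBS were exposed to 10 µM for 48 h at 37 °C after a 24 h preincubation. They were fixed in situ with cold TCA (10% final), stained with 0.4% SRB in 1% acetic acid, solubilized in 10 mM Tris base, and read at 515 nm. Percent growth was taken relative to time-zero and control plates.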

[4] = system: SK-MEL-28; assay: Growth inhibition of human SK-MEL-28 cells assessed as cell growth at 10 uM after 48 hrs by sulforhodamine B assay; format: functional; settings: SK-MEL-28, 48 h, read-out: Activity; how it was run: as §3
[5] = system: SNB-75; assay: Growth inhibition of human SNB75 cells assessed as cell growth at 10 uM after 48 hrs by sulforhodamine B assay; format: functional; settings: SNB-75, 48 h, read-out: Activity; how it was run: as §1
[6] = system: SF-295; assay: Growth inhibition of human SF295 cells assessed as cell growth at 10 uM after 48 hrs by sulforhodamine B assay; format: functional; settings: SF-295, 48 h, read-out: Activity; how it was run: as §3
[7] = system: NCI-H460; assay: Growth inhibition of human NCI-H460 cells assessed as cell growth at 10 uM after 48 hrs by sulforhodamine B assay; format: functional; settings: NCI-H460, 48 h, read-out: Activity; how it was run: as §3
[8] = system: HOP-62; assay: Growth inhibition of human HOP62 cells assessed as cell growth at 10 uM after 48 hrs by sulforhodamine B assay; format: functional; settings: HOP-62, 48 h, read-out: Activity; how it was run: as §2
[9] = system: MOLT-4; assay: Growth inhibition of human MOLT4 cells assessed as cell growth at 10 uM after 48 hrs by sulforhodamine B assay; format: functional; settings: MOLT-4, 48 h, read-out: Activity
How it was run: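 Single 10 µM dose applied to suspension cells in RPMI 1640 with 5% FBS and 2 mM L-glutamine for 48 h at 37 °C. Settled cells were fixed with 80% TCA (16% final), stained with SRB, and read at 515 nm. Percent growth was calculated against time-zero and untreated control optical densities.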

[10] = system: MDA-MB-231; assay: Antiproliferative activity against human MDA-MB-231 cells by MTT assay; format: functional, cell-based
How it was run: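 Cells plated at 8 × 10^3/well (MDA-MB-231) or 10^4/well (MCF7) in 96-well plates. Compounds fed in media with 5% FBS (MDA-MB-231) or 1% FBS (MCF7). MTT read-out of viable cells.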

[11] = Antiproliferative activity against mouse +SA cells by MTT assay; format: functional, cell-based; settings: +SA cell
How it was run: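 Mouse +SA mammary epithelial cells in serum-free DMEM/F12 with BSA, transferrin, insulin and EGF. Compounds from DMSO stock conjugated to BSA (overnight, 37 °C); 0–40 µM, final DMSO <0.1%. MTT 0.42 mg/mL for 4 h at 37 °C, isopropanol solubilization, OD 570 nm. Cell number from a standard curve; IC50 by non-linear regression.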

[12] = system: HOP-92; assay: Growth inhibition of human HOP92 cells assessed as cell growth at 10 uM after 48 hrs by sulforhodamine B assay; format: functional; settings: HOP-92, 48 h, read-out: Activity; how it was run: as §2
[13] = system: MDA-MB-231; assay: Growth inhibition of human MDA-MB-231 cells after 48 hrs by sulforhodamine B assay; format: functional; settings: MDA-MB-231, 48 h
How it was run: (§4)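 NCI-60 panel cells grown in RPMI 1640 with 5% FBS and 2 mM L-glutamine, seeded at 5000–40,000 cells/well and preincubated 24 h. Five 10-fold dilutions (0.001–100 µM) from DMSO stocks were added for 48 h at 37 °C. Adherent cells were fixed with cold TCA (10% final) for 60 min at 4 °C, stained with 0.4% SRB, and read at 515 nm. GI50 was set where 100×(T−T0)/(C−T0)=50.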

[14] = system: TK-10; assay: Growth inhibition of human TK10 cells after 48 hrs by sulforhodamine B assay; format: functional; settings: TK-10, 48 h
How it was run: (§5)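 NCI-60 five-dose screen. Cells were grown in RPMI 1640 with 5% FBS and 2 mM L-glutamine, plated at 5000–40,000 cells/well and incubated 24 h before dosing, with T0 plates TCA-fixed. DMSO stocks were diluted to doses of […] and exposed 48 h at 37 °C, 5% CO2. Cells were fixed with cold TCA (final 10%, 60 min, 4 °C), stained with 0.4% SRB in 1% acetic acid for 10 min, solubilized in 10 mM trizma base and read at 515 nm. GI50 is where 100×(T−T0)/(C−T0)=50.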

[15] = system: UO-31; assay: Growth inhibition of human UO31 cells after 48 hrs by sulforhodamine B assay; format: functional; settings: UO-31, 48 h; how it was run: as §5
[16] = system: OVCAR-4; assay: Growth inhibition of human OVCAR4 cells after 48 hrs by sulforhodamine B assay; format: functional; settings: OVCAR-4, 48 h; how it was run: as §4
[17] = system: SF-268; assay: Growth inhibition of human SF268 cells after 48 hrs by sulforhodamine B assay; format: functional; settings: SF-268, 48 h; how it was run: as §4
[18] = system: MOLT-4; assay: Growth inhibition of human MOLT4 cells after 48 hrs by sulforhodamine B assay; format: functional; settings: MOLT-4, 48 h
How it was run: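 NCI-60 suspension lines in RPMI 1640 with 5% FBS and 2 mM L-glutamine, preincubated 24 h. A five-concentration 10-fold series (0.001–100 µM) was given for 48 h at 37 °C. Settled cells were fixed with 80% TCA (16% final), stained with SRB, and read at 515 nm. GI50 was taken where 100×(T−T0)/(C−T0)=50, with T0 plates fixed at drug addition.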

[19] = system: HL-60(TB); assay: Growth inhibition of human HL-60(TB) cells after 48 hrs by sulforhodamine B assay; format: functional; settings: HL-60, 48 h
How it was run: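 HL-60(TB) cells (suspension) grown in RPMI 1640 with 5% FBS and 2 mM L-glutamine. They were plated and preincubated for 24 h, with T0 plates fixed at that point. Drug was given at five 10-fold dilutions for 48 h at 37 °C. Settled cells were fixed with TCA (16% final), stained with 0.4% SRB in 1% acetic acid and read at 515 nm. GI50 was taken where 100×(T−T0)/(C−T0)=50.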

Molecule `CC(C)=CCC/C(C)=C/CC/C(C)=C/CC[C@]1(C)CCc2c3c(cc(C)c2O1)OCN(CCCCCCCCCCCCO)C3` has a growth at 10 µM [1] of 78.5%, a growth at 10 µM [2] of 85.4% and a growth at 10 µM [3] of 102%. For the same molecule, the growth at 10 µM [4] was 75.3%, the growth at 10 µM [5] was 97.7% and the growth at 10 µM [6] was 93.3%. For the same molecule, the growth at 10 µM [7] was 48.2%, the growth at 10 µM [8] was 86.9% and the growth at 10 µM [9] was 48.5%. For the same molecule, the IC50 [10] was > 50 µM and the IC50 [11] was 2000 nM.
Molecule `CC(C)=CCC/C(C)=C/CC/C(C)=C/CC[C@]1(C)CCc2cc(O)c(C)c(C)c2O1` [GAMMA-TOCOTRIENOL] has a growth at 10 µM [1] of 82.5%, a growth at 10 µM [2] of 99.7% and a growth at 10 µM [3] of 114%. It also gave a growth at 10 µM [4] of 97.3%, a growth at 10 µM [5] of 84.3% and a growth at 10 µM [6] of 105%. It also gave a growth at 10 µM [7] of 105%, a growth at 10 µM [12] of 92% and a growth at 10 µM [8] of 108%. It also gave a growth at 10 µM [9] of 84.3% and an IC50 [10] of 9.4 µM.
Work on `COc1ccc(CCNCc2c(O)c(C)c(C)c3c2CC[C@@](C)(CC/C=C(\C)CC/C=C(\C)CCC=C(C)C)O3)cc1OC` yielded a growth at 10 µM [1] of 83.2%, a growth at 10 µM [2] of 110% and a growth at 10 µM [3] of 104%. For the same molecule, the growth at 10 µM [4] was 92.6%, the growth at 10 µM [5] was 80.5% and the growth at 10 µM [6] was 102%. The growth at 10 µM [7] was 73.4%, the growth at 10 µM [12] was 104% and the growth at 10 µM [8] was 115%. For the same molecule, the growth at 10 µM [9] was 30.3% and the IC50 [11] was 1700 nM.
With `CC(C)=CCC/C(C)=C/CC/C(C)=C/CC[C@]1(C)CCc2c3c(cc(C)c2O1)OCN(CCCCCCCCO)C3` the growth at 10 µM [1] was -67%, the growth at 10 µM [2] was -57.7% and the growth at 10 µM [3] was -70.8%. The growth at 10 µM [4] was -89.2%, the growth at 10 µM [5] was -61.4% and the growth at 10 µM [6] was -83.8%. The growth at 10 µM [7] was 0.55%, the growth at 10 µM [8] was -99% and the growth at 10 µM [9] was -58.6%. The GI50 [13] was 1100 nM, the GI50 [14] was 4.64 µM and the GI50 [15] was 3460 nM. The GI50 [16] was 585 nM, the GI50 [17] was 4.14 µM and the GI50 [18] was 996 nM. For the same molecule, the GI50 [19] was 1030 nM, the IC50 [10] was 11.7 µM and the IC50 [11] was 790 nM.
`CC(C)=CCC/C(C)=C/CC/C(C)=C/CC[C@]1(C)CCc2c(CNCCc3ccc(O)cc3)c(O)c(C)c(C)c2O1` gave a growth at 10 µM [1] of 99.1%, a growth at 10 µM [2] of 111% and a growth at 10 µM [3] of 113%. The growth at 10 µM [4] was 93.4%, the growth at 10 µM [5] was 68.1% and the growth at 10 µM [6] was 105%. The growth at 10 µM [7] was 92.3%, the growth at 10 µM [12] was 94.6% and the growth at 10 µM [8] was 105%. It also gave a growth at 10 µM [9] of 54.6% and an IC50 [11] of 2300 nM.
For `CC(C)=CCC/C(C)=C/CC/C(C)=C/CC[C@]1(C)CCc2c3c(c(C)c(C)c2O1)OCN(CCCCCCO)C3`, the growth at 10 µM [1] was 8.28%, the growth at 10 µM [2] was 77% and the growth at 10 µM [3] was 39%. For the same molecule, the growth at 10 µM [4] was 63.1%, the growth at 10 µM [5] was 62.8% and the growth at 10 µM [6] was 61.7%. It also gave a growth at 10 µM [7] of 2.49%, a growth at 10 µM [8] of -23.3% and a growth at 10 µM [9] of -18.4%. It also gave a GI50 [13] of 2750 nM, a GI50 [14] of 3.01 µM and a GI50 [15] of 2270 nM. For the same molecule, the GI50 [16] was 2490 nM, the GI50 [17] was 2.81 µM and the GI50 [18] was 2920 nM. For the same molecule, the GI50 [19] was 3580 nM, the IC50 [10] was > 10 µM and the IC50 [11] was 2100 nM.
